Assay outcomes as filed in PubChem.
Shown are actives, neighbours in structure and some others; about 0.55% of the full set was active somewhere.
Rad51 HR inh = Rad51 (human) homologous recombination inhibition | actives 0.085% (n = 200,000) | Q06609 | hRad51 DNA strand exchange, fluorescence dequenching | inhibition, % at 10 µM | AID 1385;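 active = inhibition above 40% at the single screening dose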
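material = hRad51 filaments on single-stranded DNA | reagent = Donor/quencher-labelled 47-bp dsDNA substrate | compound = 10 µM final, single point | schedule = strand-exchange reaction 15 min at room temperature | measured by = fluorescein emission 520 nm, excitation 485 nm | read-out basis = % inhibition versus plate control and blank means | benchmarks = plate controls and plate blanks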
p97 inhibitor = blocks human p97 ATPase activity; P55072; recombinant p97 ATPase, Kinase-Glo ATP luminescence, 3 h; inhibition, % at 8 µM; actives 0.42% (n = 220,000); in the data active = inhibition above about 15%
ABCG2 block = blocks JC-1 efflux by human ABCG2 transporter; Q9UNQ0; IgMXP3 cells, flow cytometry; inhibition, % at 6.6 µM; actives 0.1% (n = 190,000); AID 1325;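 active = inhibition above 80%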
Target sequence (Q9UNQ0 whole entry, looked up): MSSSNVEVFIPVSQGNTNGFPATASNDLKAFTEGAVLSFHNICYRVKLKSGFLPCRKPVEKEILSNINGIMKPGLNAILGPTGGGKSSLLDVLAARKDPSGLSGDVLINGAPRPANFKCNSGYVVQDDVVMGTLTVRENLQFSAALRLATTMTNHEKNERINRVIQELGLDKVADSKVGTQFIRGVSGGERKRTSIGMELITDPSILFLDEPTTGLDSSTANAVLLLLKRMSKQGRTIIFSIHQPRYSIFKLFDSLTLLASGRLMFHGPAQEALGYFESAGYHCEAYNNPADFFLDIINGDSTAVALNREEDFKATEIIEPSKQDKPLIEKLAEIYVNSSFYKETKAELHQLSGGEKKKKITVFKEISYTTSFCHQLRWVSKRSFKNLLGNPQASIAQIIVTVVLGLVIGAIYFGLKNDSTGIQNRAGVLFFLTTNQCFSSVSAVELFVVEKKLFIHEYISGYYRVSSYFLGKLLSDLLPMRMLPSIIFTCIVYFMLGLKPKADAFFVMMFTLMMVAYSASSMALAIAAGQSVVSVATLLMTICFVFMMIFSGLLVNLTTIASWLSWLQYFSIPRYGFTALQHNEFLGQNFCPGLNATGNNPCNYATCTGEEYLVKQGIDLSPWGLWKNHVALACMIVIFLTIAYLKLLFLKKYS
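Test system: IgMXP3 (ABCG2) plus far-red-tagged CCRF-Adr (ABCB1) cells. Reagent: JC-1 dye as substrate. Timing: 10 min exposure at 25 °C with rotation, no wash. Measured by: flow cytometric JC-1 green MFI at 530 nm. Read-out: percent efflux inhibition, scaled nicardipine 100% to DMSO 0%. Control set: nicardipine and DMSO wells.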
ABCB6 inh MLPCN = blocks the human ABCB6 transporter | K562-ABCB6 porphyrin accumulation, flow cytometry, 1 h; active compounds read low | fluorescence ratio to DMSO, % at 10 µM | actives 0.19% (n = 360,000) | AID 602162;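 active = fluorescence ratio to DMSO below 75%, the collection mean minus 3 SD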;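 also: signal is porphyrin accumulated inside mitochondria; lower ratio means ABCB6 inhibition with less porphyrin fluorescence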
HSV augment = HSV replication enhancement. actives 0.005% (n = 220,000). maximum fold increase. HSV replication augmentation in cells, fold increase. AID 1956; in the data active = maximum fold increase above about 1.5; tested in PC3 cells
ABCB1 block = inhibitors of human ABCB1 transporter, ABCG2 counter-screen | inhibition, % at 6.6 µM | actives 0.067% (n = 190,000) | CCRF-Adr cells, JC-1 efflux, flow cytometry | P08183; in the data active = inhibition above about 40%;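 also: higher value means more JC-1 retained so stronger ABCB1 efflux block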
ABCB6 inh CP1 = human ABCB6 transporter inhibition. shares compounds with ABCB6 inh MLPCN. K562-ABCB6 porphyrin accumulation, flow cytometry, 1 h; active compounds read low. ratio response (% of DMSO), % at 10 µM. 700 tested, under 10 active;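 active = repeat-averaged ratio response below 75% of DMSO, the collection mean minus 3 SD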;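 also: median porphyrin fluorescence at 575 nm with 488 nm excitation from mitochondria; lower ratio means less porphyrin signal so ABCB6 inhibition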
A number is an active result; i = inactive; nt = no result given.

SMILES	Rad51 HR inh	p97 inhibitor	ABCG2 block	ABCB6 inh MLPCN	HSV augment	ABCB1 block	ABCB6 inh CP1
CCOc1ccc2nc(NC(=O)C3=NN(c4ccccc4)C(=O)CC3)sc2c1	i	i	i	74.0	i	i	i
CCOC(=O)C1=C(C)NC(C)=C(C(=O)OCC)C1C(=O)OCC(=O)N(C)Cc1ccccc1	nt	nt	nt	74	nt	nt	i
CCN(C(=O)c1cn(C)c(=O)c2ccccc12)c1ccccc1F	nt	nt	nt	i	nt	nt	nt
COC(=O)C(NC(=O)CCc1nnc2ccc(N3CCCCC3)nn12)C(C)C (centres undefined)	nt	nt	nt	i	nt	nt	i
O=C(NCCC(=O)N1CCc2ccccc21)c1ccco1	nt	nt	nt	i	nt	nt	nt
Cc1ccc(N=C2NC(=O)/C(=C/c3cccn3C)S2)c(C)c1	i	i	nt	i	i	nt	nt
N=c1sc2ccccc2n1-c1ccccc1	i	i	i	i	i	i	nt
O=C(Oc1ccc(N(Cc2cccs2)C2=NS(=O)(=O)c3ccccc32)cc1)c1ccccc1	i	i	i	66	i	i	i
Cn1nc(C(F)(F)F)c(-c2cccc(C(F)(F)F)c2)c1NC(=O)Nc1ccc(F)cc1	i	i	nt	11.0	i	nt	i
CC1(C(=O)NCc2ccco2)CCN1C(=O)C1(c2ccccc2)CC1 (centres undefined)	nt	nt	nt	i	nt	nt	nt
O=C(Nc1ccccc1Cl)c1cc(C2CCCN(S(=O)(=O)c3cccs3)C2)on1 (centres undefined)	nt	nt	nt	i	nt	nt	nt
COc1cc(-c2nnc(CSc3nnc(Nc4ccc(C(C)C)cc4)s3)o2)cc(OC)c1OC	i	i	i	74	i	i	i
CN(C)c1ccc(NC(=O)CSc2nnc(C3CCCCC3)n2N)cc1	nt	nt	nt	12	nt	nt	i
CC1Cc2ccccc2N1C1=NS(=O)(=O)c2ccccc21 (centres undefined)	i	i	i	73.0	i	i	i
O=C(CCCCCNc1nc(=S)[nH]c2ccccc12)N1CCN(c2ccccn2)CC1	i	i	i	74	i	i	i
Nc1[nH]c(C(=O)c2ccccc2)c(-c2ccc(F)cc2)c1C(=O)NCc1ccccc1	nt	nt	nt	i	nt	nt	nt
CN(CC(=O)Nc1ccc(F)cc1)C(=O)COC(=O)COc1ccc(C#N)cc1	nt	nt	nt	68	nt	nt	i
COc1ccc(S(=O)(=O)NC(=O)C2(C)CCN2C(=O)Cc2ccccc2Cl)cc1OC (centres undefined)	nt	nt	nt	i	nt	nt	nt
Cc1ccc(-c2nc(N/N=C/c3ccccc3[N+](=O)[O-])c3ccccc3n2)cc1	i	i	i	74.0	i	i	i
CC1(C(=O)NS(=O)(=O)c2cccc(F)c2)CCN1C(=O)CC1CCCCC1 (centres undefined)	nt	nt	nt	i	nt	nt	nt
Cc1cc(/C=C2\SC(=S)NC2=O)c(C)n1-c1ccccc1	i	i	nt	i	i	nt	nt
CCCCCCCCN1C(=O)[C@H](CC(=O)NCc2ccc(C)o2)C[C@@]2(C(=O)OC)CCCCC=C12	nt	nt	nt	i	nt	nt	nt
CCc1nc2c(OCC(=O)c3ccc(F)cc3)cccn2c1N(C)C(=O)C(C)C	nt	nt	nt	i	nt	nt	nt
Cc1cccc(NC(=O)CSc2nc3nc4c(cc3c(=O)n2-c2ccccc2)CCCC4)c1	i	i	i	i	i	i	nt
CCOc1ccc(Nc2nc(Cl)nc(NCCO)n2)cc1	i	i	i	i	i	i	nt
SMILES	Rad51 HR inh	p97 inhibitor	ABCG2 block	ABCB6 inh MLPCN	HSV augment	ABCB1 block	ABCB6 inh CP1
CCOC1=C2[C@H](c3ccccc3)N(S(=O)(=O)c3ccc(C)cc3)C(C(C)(C)C)[C@H]2C(C#N)(C#N)C(C#N)(C#N)C1 (some centres undefined)	nt	nt	nt	i	nt	nt	nt
C=CCOc1c(Br)cc(/C=C2/C(=O)ON=C2C)cc1OC	nt	nt	nt	i	nt	nt	nt
Cc1coc2c1c(C)cc1oc(=O)c(Cc3ccccc3)c(C)c12	i	i	i	66.0	i	i	i
COc1ccc(N2CCN(c3ncccc3C#N)CC2)cc1	i	i	i	74.0	i	i	i
COCCCNC(=O)CCc1nnc2ccc(N3CCC(C)CC3)nn12	nt	nt	nt	i	nt	nt	i
COc1ccc(-c2ccc(C(=O)NCc3ccncc3)c3occc23)c(C)c1	nt	nt	nt	69	nt	nt	i
CC1(C)CC(=O)C(C2C3=C(CC(C)(C)CC3=O)Oc3ccc4ccccc4c32)C(=O)C1 (centres undefined)	nt	i	i	74.0	i	i	i
O=C(NCCc1ccccc1)c1ccc(-c2cccnc2)c2ccoc12	nt	nt	nt	i	nt	nt	nt
CC1(C)CC(=O)C(C2C3=C(CC(C)(C)CC3=O)Oc3ccccc32)C(=O)C1 (centres undefined)	i	i	nt	i	i	nt	nt
COc1ccccc1C1CCN(Cc2ccc(Cl)c(Cl)c2)CC1	nt	nt	nt	i	nt	nt	nt
Cc1nc2c(C(=O)N3CCCCC3)cnn2c(C)c1Cc1ccccc1F	i	i	i	i	i	i	i
CCOc1ccc(N2C(=O)CC(NC3CCCCNC3=O)C2=O)cc1 (centres undefined)	i	i	i	i	i	i	nt
CC(c1cccs1)N(Cc1ccco1)C(=O)Nc1ccc(Cl)c(Cl)c1 (centres undefined)	i	i	i	i	i	i	nt
COc1cc2c(C(=O)N(C)c3ccc(F)cc3)cn(C)c(=O)c2cc1OC	nt	nt	nt	14	nt	nt	i
Cc1ccc(S(=O)(=O)N2CCN(C(=O)CN3CCOCC3)C2C(C)C)cc1 (centres undefined)	i	i	i	59	i	i	i
Cc1noc(C)c1S(=O)(=O)N1CCC(C(=O)O)CC1	nt	nt	nt	i	nt	nt	i
CCCn1c(O)c(N=Nc2ccc3ccccc3n2)c2ccccc21	i	i	i	i	i	i	nt
CCOC(=O)c1c(C)nc2ccccc2c1-c1ccccc1	i	i	i	i	nt	i	nt
COCCCNC(=O)c1ccc2c(c1)CCN2S(C)(=O)=O	i	i	i	69	i	i	i
CC(=O)Nc1ccc(NC(=O)CSC2=NS(=O)(=O)c3cc(Cl)ccc3N2)cc1	nt	nt	nt	56	nt	nt	i
O=C(O)c1cccc(NC(=O)C2C3C=CC(C3)C2C(=O)O)c1 (centres undefined)	i	i	i	i	i	i	nt
CCOC(=O)C(=O)N(C)c1c(CC)nc2c(OCc3cc(Cl)cc(Cl)c3)cccn12	nt	nt	nt	i	nt	nt	nt
COC(=O)c1ccc(CNC(=O)COc2ccccc2Br)o1	i	i	i	32	i	i	i
CC(C)(C)c1ccc(CC(=O)N2CCC2(C)C(=O)NS(=O)(=O)c2cccc(C#N)c2)cc1 (centres undefined)	nt	nt	nt	61	nt	nt	i
c1ccc(N=NC2=NN(c3ccccc3)CS2)cc1	nt	nt	nt	i	nt	nt	nt
CCOC(=O)CSc1nnc(NC(=O)c2cc([N+](=O)[O-])cc([N+](=O)[O-])c2)s1	i	i	i	74	i	i	i
COC(=O)[C@@H]1C[C@@]2(O)[C@H](O)[C@H](O)[C@H](O)C[C@H]2N1Cc1ccc(C(F)(F)F)cc1	i	nt	nt	72	i	nt	i
CC1(C(=O)NS(=O)(=O)c2cccc(F)c2)CCN1C(=O)Cc1ccccc1Cl (centres undefined)	nt	nt	nt	i	nt	nt	i
Clc1cc(Sc2ccc(Br)cc2)nnc1-c1ccccc1	i	i	i	74	i	i	i
CC1(C(=O)NS(=O)(=O)c2cccc(C#N)c2)CCN1C(=O)Cc1ccc(Cl)cc1Cl (centres undefined)	nt	nt	nt	i	nt	nt	nt
